Assay outcomes: PubChem BioAssay, several laboratories
This is a sample that favours compounds with a hit; in the whole collection about 1.2% have one here.
ABHD5-PLIN5 inh: ABHD5-PLIN5 interaction inhibitors, primary screen, cell lysate, split luciferase complementation, luminescence. Perilipin-5 (Homo sapiens) + 1-acylglycerol-3-phosphate O-acyltransferase ABHD5 (Homo …. actives 0.78% (n = 360,000). Split G. princeps luciferase complementation, 4 h. inhibition, % at 4 µM;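 active = inhibition above the mean inhibition across every tested compound plus 3 SD, cut at about 22% in these data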;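 also: 0% = DMSO only wells and the 100% control is not disclosed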
FN deposition inh: inhibitors of fibronectin matrix deposition, primary screen, AH1F cells, Alexa488-fibronectin fluorescence, plate reader. AID 743247, 2014. AH1F fibroblasts, overnight. actives 0.086% (n = 350,000). inhibition, % at 12.6 µM;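 active = mean inhibition across replicates of 30% or more, regardless of how many single replicates reach that level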;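 also: positive control wells lacked labelled fibronectin entirely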
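Material: AH1F fibroblast monolayer depositing Alexa488-labelled fibronectin into matrix | Input: 10000 AH1F cells/well | Medium: DMEM plus 2% serum, read in PBS | Reagent: Alexa488-fibronectin, 24 nM final in well | Compound dosing: One dose per compound, pinned | Schedule: 1 h adhesion, overnight exposure | Measured by: Fluorescence at 485 nm excitation, 525 nm emission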
A3A deaminase: APOBEC3A ssDNA deaminase inhibitors, primary screen, selectivity assay for APOBEC3G inhibitor project, biochemical, FAM/TAMRA oligo cleavage fluorescence | DNA dC->dU-editing enzyme APOBEC-3A (Homo sapiens), P31941 | recombinant A3A, FAM/TAMRA ssDNA deamination fluorescence | inhibition, % at 20 µM | actives 0.41% (n = 330,000);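 active = at least 40% inhibition at 20 µM here, with at most 30% in a related deaminase screen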;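 also: plate controls were A3A with DMSO for no effect and wells lacking A3A enzyme for full effect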
Target sequence (P31941 whole entry, looked up): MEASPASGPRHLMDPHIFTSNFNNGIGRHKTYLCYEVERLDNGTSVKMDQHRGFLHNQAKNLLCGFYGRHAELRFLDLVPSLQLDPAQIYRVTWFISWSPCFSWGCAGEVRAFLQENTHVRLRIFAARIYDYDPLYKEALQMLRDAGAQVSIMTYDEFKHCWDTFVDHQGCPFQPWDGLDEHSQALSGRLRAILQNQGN
A3G deaminase: APOBEC3G DNA deaminase inhibitors, primary screen, biochemical, fluorescence, single-stranded DNA substrate, uHTS | actives 0.28% (n = 330,000) | AID 493012, 2011 | inhibition, % at 20 µM | recombinant A3G, ssDNA deamination FAM/TAMRA fluorescence;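 active = inhibition of at least 40% at 20 µM, with no more than 30% in the related APOBEC3A deaminase screen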;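 also: plate controls were DMSO wells with A3G for no effect and wells lacking A3G enzyme for full effect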
ABHD5 PLIN5 conf: ABHD5-PLIN5 interaction inhibitors, confirmation, biochemical, luminescence | actives 67% (n = 2,200) | shares compounds with ABHD5-PLIN5 inh | inhibition, % at 4 µM; in the data active = inhibition above about 23%;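 also: 0% = DMSO vehicle wells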
HNF4 split-luc: HNF4 dimerization inhibitors, counter-screen for ABHD5-PLIN5 interaction inhibitor project, biochemical, split-luciferase complementation, luminescence | inhibition, % at 4 µM | actives 77% (n = 2,200) | shares compounds with ABHD5-PLIN5 inh;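 active = mean inhibition across replicate wells exceeding the computed hit threshold, cut at about 13% in these data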;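 also: light from luciferase halves that rejoin when HNF4 fusion proteins dimerize; 0% = DMSO only wells and the 100% control is not given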
Numbers without * were called inactive; / = no result shown.

SMILES	ABHD5-PLIN5 inh	FN deposition inh	A3A deaminase	A3G deaminase	ABHD5 PLIN5 conf	HNF4 split-luc
O=[N+]([O-])c1ccc(N2N=C(c3ccco3)CC2c2ccccc2)cc1 (configuration not stated)	29*	/	-4	-4	17	24*
CC(=O)N(c1ccc2oc(=O)sc2c1)S(=O)(=O)c1cccc2cccnc12	25*	-11	-5	-11	-39	-8
O=C(C[C@@H]1C[C@@H]2c3cc(NS(=O)(=O)c4ccc(F)cc4)ccc3O[C@@H]2[C@H](CO)O1)NCc1ccncc1	/	-11	/	/	/	/
O=C(/C=C/c1cccnc1)c1ccc(F)c(F)c1	71*	8	-4	-7	97*	95*
COc1ccc(C(NC(=O)c2ccco2)c2ccc(OC)c(OC)c2)cc1 (configuration not stated)	4	/	1	0	/	/
O=C(C[C@H]1CC[C@H]2[C@@H](COC[C@@H](O)CN2S(=O)(=O)c2cccc(Cl)c2)O1)Nc1ccc(-c2ccccc2)cc1	/	-13	/	/	/	/
CC(=O)N=c1c(C#N)cc2c(=O)n3cccc(C)c3nc2n1Cc1ccco1	49*	-6	20	31	13	14*
CC(C)NC(=O)N(C)C[C@@H]1Oc2ccc(NS(=O)(=O)c3ccc(F)cc3)cc2C(=O)N([C@@H](C)CO)C[C@H]1C	/	4	/	/	/	/
Cc1ccc(-c2csc3ncnc(OCC(=O)NC(=O)NCc4ccco4)c23)cc1	31*	/	14	9	15	13*
C[C@H](CO)N1C[C@H](C)[C@@H](CN(C)Cc2ccc(Oc3ccccc3)cc2)Oc2c(NC(=O)C3CC3)cccc2C1=O	28*	-8	0	9	9	4
O=C(O)c1ccc(/C=C/C(=O)c2ccc3c(c2)OCCCO3)cc1	49*	4	0	-4	48*	43*
CCCCOC(=O)Nc1cc(C(=O)OC)ccc1C(=O)OC	28*	/	-4	-3	43*	5
O=c1[nH]c(/C=C/c2ccc([N+](=O)[O-])cc2)c([N+](=O)[O-])c(=O)[nH]1	50*	-6	-5	4	85*	79*
Cc1nc2nc(C)n(CCN3CCOCC3)c(=O)c2c(-c2cccc([N+](=O)[O-])c2)c1C(=O)CCCCCCCCCCN1CCC(c2ccccc2)(c2ccccc2)CC1	42*	-6	/	/	13	-2
CCCCn1c(=S)[nH]c2ccc(N3CCOCC3)cc2c1=O	/	/	2	-11	/	/
CC(=O)Nc1ccc2c(c1)C(=O)N(C)C[C@H](C)[C@@H](CN(C)C(=O)OC(C)(C)C)O2	/	-2	/	/	/	/
CC1=CC(C)(C)Nc2ccc(OC(=O)CN3C(=O)CCC3=O)cc21	80*	/	-3	-6	96*	33*
C[C@H]1CC=CC[C@H](c2ccc3c(c2)OCO3)NC(=O)[C@@H](Cc2ccccc2)N(C)C(=O)c2ccccc2O1 (mixture of isomers)	/	-11	/	/	/	/
O=C1Nc2ccccc2C1=Nc1cccc(Cl)c1	78*	6	-5	-9	-14	0
C[C@@H]1CC=CC[C@H](c2ccccc2)NC(=O)[C@H](C)N(C)C(=O)c2ccccc2O1 (mixture of isomers)	/	-1	/	/	/	/
O=[N+]([O-])/C=C/c1cn(Cc2ccccc2)c2ccccc12	31*	/	3	1	101*	99*
COc1ccc(-c2cc(C(F)(F)F)nc(S(=O)(=O)CCCC(=O)Nc3cccnc3Cl)n2)cc1OC	24*	10	/	/	33*	50*
COc1cc(C=CC(=O)c2ccccc2)cc(OC)c1OC	48*	-3	/	/	68*	50*
CC(=O)N(CCC(Cc1ccccc1)c1ccco1)Cc1ccco1 (configuration not stated)	16	2	2	-2	/	/
O=C(/C=C/c1ccccc1O)c1ccccc1	29*	-2	/	/	79*	64*
